According to ChEMBL document CHEMBL1137294, “Adenosine mimetics as inhibitors of NAD+-dependent histone deacetylases, from kinase to sirtuin inhibition” (J Med Chem, 2006):
Active and inactive are the calls of the source. No cut-off for these calls is given here.

What follows are compounds tested against T1, NAD-dependent protein deacetylase sirtuin-1 (Homo sapiens, UniProt Q96EB6) (assay: Inhibition of human SIRT1 by fluorescent deacetylase assay).
T1 sequence (Q96EB6 whole entry): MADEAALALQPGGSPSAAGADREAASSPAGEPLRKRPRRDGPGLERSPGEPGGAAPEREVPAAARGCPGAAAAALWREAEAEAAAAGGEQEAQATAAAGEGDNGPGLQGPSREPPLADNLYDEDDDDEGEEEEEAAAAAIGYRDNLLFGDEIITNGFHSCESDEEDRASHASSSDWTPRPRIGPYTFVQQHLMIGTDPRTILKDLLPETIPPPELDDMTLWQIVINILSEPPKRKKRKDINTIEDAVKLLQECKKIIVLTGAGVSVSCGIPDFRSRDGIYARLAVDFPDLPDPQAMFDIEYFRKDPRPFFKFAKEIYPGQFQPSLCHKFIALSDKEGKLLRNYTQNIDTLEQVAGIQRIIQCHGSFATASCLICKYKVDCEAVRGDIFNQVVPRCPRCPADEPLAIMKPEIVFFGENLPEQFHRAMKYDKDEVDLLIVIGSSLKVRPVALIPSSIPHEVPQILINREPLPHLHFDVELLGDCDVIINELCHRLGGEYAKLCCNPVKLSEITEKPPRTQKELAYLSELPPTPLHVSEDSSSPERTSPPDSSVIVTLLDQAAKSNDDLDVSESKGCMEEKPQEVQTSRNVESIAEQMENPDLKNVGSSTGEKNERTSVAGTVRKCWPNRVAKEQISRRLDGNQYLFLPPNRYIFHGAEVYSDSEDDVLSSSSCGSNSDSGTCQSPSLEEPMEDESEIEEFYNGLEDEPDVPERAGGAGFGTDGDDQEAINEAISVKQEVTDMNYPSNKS
Summary of the method: (§1)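 Homogeneous fluorescent deacetylase assay with recombinant SIRT1 or SIRT2 (SIRT2 full-length, N-terminal His6, expressed in E. coli BL21). Reaction held ZMAL substrate 10.5 µM and NAD+ 500 µM, run 4 h at 37 °C. Deacetylated product developed by tryptic digest; fluorescence read at ex 390/em 460 nm. Inhibition taken from remaining substrate versus no-inhibitor control. Run at least in duplicate, inhibitors added from DMSO stocks.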

| Structure (SMILES) | IC50 [µM] |
| --- | --- |
| O=C1Cc2c([nH]c3ccccc23)-c2ccccc2N1 [PAULLONE] | 50 |
| CN(C)CCCn1cc(C2=C(c3c[nH]c4ccccc34)C(=O)NC2=O)c2ccccc21 [GF-109203] | > 50 |
| CN1C(=O)C(c2c[nH]c3ccccc23)=C(c2c[nH]c3ccccc23)C1=O | > 50 |

Each compound was assayed against T2, NAD-dependent protein deacetylase sirtuin-2 (Homo sapiens) (UniProt Q8IXJ6) (assay: Inhibition of human recombinant SIRT2 at 50 uM).
T2 sequence (whole entry): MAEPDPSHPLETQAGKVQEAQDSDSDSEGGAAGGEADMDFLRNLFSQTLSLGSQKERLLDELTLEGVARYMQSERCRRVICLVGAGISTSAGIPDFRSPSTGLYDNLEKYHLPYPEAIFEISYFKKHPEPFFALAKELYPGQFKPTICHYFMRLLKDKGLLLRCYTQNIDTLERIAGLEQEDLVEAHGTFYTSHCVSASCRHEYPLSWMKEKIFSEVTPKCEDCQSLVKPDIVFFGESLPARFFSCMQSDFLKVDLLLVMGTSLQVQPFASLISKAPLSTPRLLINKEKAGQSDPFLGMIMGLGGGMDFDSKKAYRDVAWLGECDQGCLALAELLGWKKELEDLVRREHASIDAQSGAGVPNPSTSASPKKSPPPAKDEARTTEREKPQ
Summary of the method: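 N-terminally His6-tagged full-length human SIRT2, expressed in E. coli BL21. Homogeneous fluorescent deacetylase assay with ZMAL substrate (10.5 µM) and NAD+ (500 µM), 4 h at 37 °C. Inhibitor was added from DMSO stock. After stopping, a tryptic digest developed the fluorophore (ex 390/em 460 nm). Inhibition was taken from remaining substrate versus an uninhibited control, run at least in duplicate.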

| Structure (SMILES) | Activity | inhibition [%] |
| --- | --- | --- |
| CN[C@@H]1C[C@H]2O[C@@](C)([C@@H]1OC)n1c3ccccc3c3c4c(c5c6ccccc6n2c5c31)C(=O)NC4 | inactive |  |
| ONC1=Nc2ccccc2-c2[nH]c3ccc(Br)cc3c2C1 |  | 43.1 |

What follows are compounds tested against T3, NAD-dependent protein deacetylase sirtuin-1 (Homo sapiens) (UniProt Q96EB6) (assay: Inhibition of human SIRT1 at 50 uM).
T3 sequence (whole entry): T1 sequence (Q96EB6 whole entry)
Summary of the method: as §1

| Structure (SMILES) | inhibition [%] | Activity |
| --- | --- | --- |
| O=C1NC(=O)C(c2c[nH]c3cccc(F)c23)=C1c1cn(CCOC(CCO)C(O)CO)c2ccccc12 (stereo unspecified) | 29.9 |  |
| O=C1Cc2c([nH]c3ccccc23)-c2ccccc2N1 [PAULLONE] | 49.4 |  |
| O=C1NC(=O)C(c2c[nH]c3cccc(F)c23)=C1c1cn(CCOC(CCO)C2COC3(CCCCC3)O2)c2ccccc12 (stereo unspecified) | 71.9 |  |
| O=C1NC(=O)C2=C1c1cn(c3ccccc13)CCOC(C(O)CO)CCn1cc2c2c(F)cccc21 (stereo unspecified) |  | inactive |
| NC(=O)c1cccnc1 | 10.6 |  |
| O=C1NC(=O)C(c2cn(CCOC(CCO)C3COC4(CCCCC4)O3)c3ccccc23)=C1c1c[nH]c2ccccc12 (stereo unspecified) | 77.5 |  |
| CN1CCCC1CCn1cc(C2=C(c3c[nH]c4ccccc34)C(=O)NC2=O)c2ccccc21 (stereo unspecified) | 58.2 |  |
| O=C1NC(=O)C2=C1c1cn(c3ccccc13)CC[C@@H](C1COC3(CCCCC3)O1)OCCn1cc2c2c(F)cccc21 (stereo partly specified) | 55.7 |  |
| O=C1NC(=O)C(c2c[nH]c3ccccc23)=C1c1c[nH]c2ccccc12 [RO-316233] | 52.7 |  |
| CN(C)C[C@H]1OCCn2cc(c3ccccc32)C2=C(C(=O)NC2=O)c2cn(c3cccc(F)c23)C[C@H]1F |  | inactive |

Each compound was assayed against T1, NAD-dependent protein deacetylase sirtuin-1 (assay: Inhibition of human SIRT1).
Summary of the method: (§2)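 Homogeneous fluorescent deacetylase assay with recombinant SIRT1 or SIRT2 (SIRT2 full-length, N-terminal His6, expressed in E. coli BL21). Inhibition taken from remaining substrate versus no-inhibitor control. Run at least in duplicate, inhibitors added from DMSO stocks.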

| Structure (SMILES) | IC50 [µM] |
| --- | --- |
| CN(C)CCCn1cc(C2=C(c3c[nH]c4ccccc34)C(=O)NC2=O)c2ccccc21 [GF-109203] | > 50 |
| CN1C(=O)C(c2c[nH]c3ccccc23)=C(c2c[nH]c3ccccc23)C1=O | > 50 |

The compounds below were run against T4, NAD-dependent protein deacetylase sirtuin-2 (Homo sapiens, UniProt Q8IXJ6) (assay: Inhibition of human recombinant SIRT2).
T4 sequence (Q8IXJ6 whole entry): T2 sequence (whole entry)
Summary of the method: as §2

| Structure (SMILES) | IC50 [µM] |
| --- | --- |
| O=C1NC(=O)C(c2c[nH]c3cccc(F)c23)=C1c1cn(CCOC(CCO)C(O)CO)c2ccccc12 (stereo unspecified) | 9.5 |
| CN1C(=O)C(c2cn(Cc3ccccc3)c3ccccc23)=C(c2cn(Cc3ccccc3)c3ccccc23)C1=O | 78.3 |
| CN(C)CCCn1cc(C2=C(c3c[nH]c4ccccc34)C(=O)NC2=O)c2ccccc21 [GF-109203] | 7.3 |
| O=C1NC(=O)C(c2c[nH]c3cccc(F)c23)=C1c1cn(CCOC(CCO)C2COC3(CCCCC3)O2)c2ccccc12 (stereo unspecified) | 2.5 |
| O=C1NC(=O)C2=C1c1cn(c3ccccc13)CCOC(C(O)CO)CCn1cc2c2c(F)cccc21 (stereo unspecified) | > 50 |
| O=C1Cc2c([nH]c3ccc(Br)cc23)-c2ccccc2N1 [KENPAULLONE] | > 100 |
| Cn1c2ccccc2c2c3c(c4c5ccccc5n(CCC#N)c4c21)CNC3=O [GO-6976] | > 100 |
| O=C1NC(=O)C(c2cn(CCOC(CCO)C3COC4(CCCCC4)O3)c3ccccc23)=C1c1c[nH]c2ccccc12 (stereo unspecified) | 2.8 |
| O=C1C(c2c[nH]c3ccccc23)=C(c2c[nH]c3ccccc23)C(=O)N1Cc1ccccc1 | 40 |
| CN1CCCC1CCn1cc(C2=C(c3c[nH]c4ccccc34)C(=O)NC2=O)c2ccccc21 (stereo unspecified) | 8.3 |
| O=C1NC(=O)C2=C1c1cn(c3ccccc13)CC[C@@H](C1COC3(CCCCC3)O1)OCCn1cc2c2c(F)cccc21 (stereo partly specified) | 20.8 |
| CN1C(=O)C(c2c[nH]c3ccccc23)=C(c2c[nH]c3ccccc23)C1=O | 33 |
| CN1C(=O)C(c2cn(CCCCCCCO)c3ccccc23)=C(c2cn(CCCCCCCO)c3ccccc23)C1=O | > 100 |
| O=C1NC(=O)C(c2c[nH]c3ccccc23)=C1c1c[nH]c2ccccc12 [RO-316233] | 4.7 |
| CN(C)C[C@H]1OCCn2cc(c3ccccc32)C2=C(C(=O)NC2=O)c2cn(c3cccc(F)c23)C[C@H]1F | > 50 |
| CCCCCCCn1cc(C2=C(c3cn(CCCCCCC)c4ccccc34)C(=O)N(C)C2=O)c2ccccc21 | > 100 |

These compounds were tested against T1, NAD-dependent protein deacetylase sirtuin-1 (assay: Inhibition of human SIRT1 by radioactive deacetylase assay).
Summary of the method: (§3)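 Radioactive deacetylase assay with recombinant SIRT1 or SIRT2. Substrate was [3H]-acetylated histone H4 N-terminal peptide (residues 1-25). Released [3H]acetic acid quantified by scintillation counting.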

| Structure (SMILES) | IC50 [µM] |
| --- | --- |
| O=C1Cc2c([nH]c3ccccc23)-c2ccccc2N1 [PAULLONE] | 8 |
| CN(C)CCCn1cc(C2=C(c3c[nH]c4ccccc34)C(=O)NC2=O)c2ccccc21 [GF-109203] | 23 |
| CN1C(=O)C(c2c[nH]c3ccccc23)=C(c2c[nH]c3ccccc23)C1=O | 15.7 |

The compounds below were run against T4, NAD-dependent protein deacetylase sirtuin-2 (assay: Inhibition of human recombinant SIRT2 by fluorescent deacetylase assay).
Summary of the method: as §2

| Structure (SMILES) | IC50 [µM] |
| --- | --- |
| CN(C)CCCn1cc(C2=C(c3c[nH]c4ccccc34)C(=O)NC2=O)c2ccccc21 [GF-109203] | 7.3 |
| CN1C(=O)C(c2c[nH]c3ccccc23)=C(c2c[nH]c3ccccc23)C1=O | 33 |

The compounds below were run against T4, NAD-dependent protein deacetylase sirtuin-2 (assay: Inhibition of human recombinant SIRT2 by radioactive deacetylase assay).
Summary of the method: as §3

| Structure (SMILES) | IC50 [µM] |
| --- | --- |
| CN(C)CCCn1cc(C2=C(c3c[nH]c4ccccc34)C(=O)NC2=O)c2ccccc21 [GF-109203] | 11.7 |
| CN1C(=O)C(c2c[nH]c3ccccc23)=C(c2c[nH]c3ccccc23)C1=O | 24.1 |

What follows are compounds tested against T2, NAD-dependent protein deacetylase sirtuin-2 (Homo sapiens) (assay: Inhibition of SIRT2 in A549 cells assessed as ability to induce hyperacetylation of tubulin by Western blot analysis).
Format: cell-based
Summary of the method: (§4)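 A549 human lung carcinoma cells grown in DMEM with 10% FBS, penicillin-streptomycin and 2 mM L-glutamine. Plated 1 day before treatment, then exposed to compound for 6 h. Cells washed with PBS and lysed in buffer containing 400 nM TSA. Lysates run on 10% SDS-PAGE and western blotted for acetylated alpha-tubulin against total alpha-tubulin.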

| Structure (SMILES) | Activity |
| --- | --- |
| O=C1Cc2c([nH]c3ccccc23)-c2ccccc2N1 [PAULLONE] | Active |

What follows are compounds tested against T2, NAD-dependent protein deacetylase sirtuin-2 (Homo sapiens) (assay: Inhibition of SIRT2 in A549 cells assessed as ability to induce hyperacetylation of tubulin by Western blot analysis at 0.1 uM).
Format: cell-based
Summary of the method: as §4

| Structure (SMILES) | Activity |
| --- | --- |
| CC(/C=C/C(=O)NO)=C\[C@@H](C)C(=O)c1ccc(N(C)C)cc1 | Active |

Each compound was assayed against T2, NAD-dependent protein deacetylase sirtuin-2 (Homo sapiens) (assay: Inhibition of human recombinant SIRT2 at 12.5 uM).
Summary of the method: as §2

| Structure (SMILES) | inhibition [%] |
| --- | --- |
| O=Nc1c(-c2c(O)[nH]c3ccccc23)[nH]c2ccccc12 | > 60 |
| COC(=O)/C=C/c1cc(O)ccc1O | > 60 |
| CN(C)CCCn1cc(C2=C(c3c[nH]c4ccccc34)C(=O)NC2=O)c2ccccc21 [GF-109203] | > 60 |
| C=CC(=O)c1ccc2ccccc2c1 | > 60 |
| Oc1cc(O)cc(/C=C/c2ccc(O)c(O)c2)c1 | > 60 |
| O=C(O)c1cc(NCc2cc(O)ccc2O)ccc1O | > 60 |
| COCc1cc(-c2c(COC)cc(O)c(O)c2O)c(O)c(O)c1O | > 60 |
| O=C1Nc2ccc(I)cc2C1=Cc1cc(Br)c(O)c(Br)c1 | > 60 |
| CC(=O)c1c(O)c(C)c(O)c(Cc2c(O)c3c(c(C(=O)/C=C/c4ccccc4)c2O)OC(C)(C)C=C3)c1O | > 60 |
